Consider six compounds from ChEMBL document CHEMBL1135880, “Synthesis and X-ray studies of chiral allosteric modifiers of hemoglobin” (J Med Chem, 2002).

Assay [1] has as its target T1, Hemoglobin HbA (Homo sapiens) (UniProt P69905+P68871). The experiment in a line: Ability to right-shift the oxygen equilibrium curves (OECs) quantified by ability to increase in P50 at which Hb was 50% saturated with oxygen in the […] of the effector at the concentration of 5 mM. It is filed as functional. An outline of the steps:
(§1)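 Human whole blood; DMSO stock 200 mM, final 5 mM effector, DMSO-only control. Duplicate samples equilibrated ~10 min at 37 °C in tonometers against gas mixtures of 2.95%, 5.85% and 8.75% O2 with 5.8% CO2, balance N2. pO2 and sO2 read on blood gas analyzer and co-oximeter. P50 and n50 from nonlinear regression; ΔP50 = P50 effector − P50 control.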

The target in assay [2] is T1, Hemoglobin HbA (Homo sapiens). Kind of assay: Ability to right-shift the oxygen equilibrium curves (OECs) quantified by ability to increase in P50 at which Hb was 50% saturated with oxygen in the presence of the effector at the concentration of 5 mM. It is filed as functional. An outline of the steps: as §1
The target is the same in assay [3]. The experiment in a line: Oxygen pressure in mmHg at which Hb is 50% saturated with oxygen at 50-60 uM heme concentration and in the presence of 0.5 mM effector. It is filed as functional.
Assay [4] shares this target. The experiment in a line: The difference in the partial pressure of oxygen at 50% saturated Hb. It is filed as functional. An outline of the steps: as §1
For assay [5] the target is unchanged. Kind of assay: Ability to right-shift the oxygen equilibrium curves (OECs) quantified by ability to increase in P50 in whole blood analyses. Format: functional, tissue-based. The method in brief:
as §1

Assay [6] shares this target. Kind of assay: Ratio of […] (P50 control value with no effector present 5.0 mmHg, in case of DMSO is 4.7 mmHg ). It is filed as functional.
For assay [7] the target is unchanged. The experiment in a line: The Hill coefficient at 50% saturation (n50) between 40 and 60% oxygen saturation (n50 control value with no effector present, 2.7). It is filed as protein-complex assay.
The target is the same in assay [8]. Kind of assay: The Hill coefficient at 50% saturation (n50) in the presence of effector. It is filed as protein-complex assay. An outline of the steps:
as §1

Assay [9] has the same target. The experiment in a line: Ability to right-shift the oxygen equilibrium curves (OECs) quantified by ability to increase in P50 at which Hb was 50% saturated with oxygen in the […] of the effector. Format: functional.

Molecules are shown by their SMILES.

T1 sequence (P68871 2-147 partner limits assumed): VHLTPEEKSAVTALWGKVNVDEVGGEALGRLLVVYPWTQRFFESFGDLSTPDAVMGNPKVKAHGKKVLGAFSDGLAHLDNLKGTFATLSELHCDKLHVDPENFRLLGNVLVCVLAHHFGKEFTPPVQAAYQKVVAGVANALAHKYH
T1 sequence (P69905 2-142 limits assumed): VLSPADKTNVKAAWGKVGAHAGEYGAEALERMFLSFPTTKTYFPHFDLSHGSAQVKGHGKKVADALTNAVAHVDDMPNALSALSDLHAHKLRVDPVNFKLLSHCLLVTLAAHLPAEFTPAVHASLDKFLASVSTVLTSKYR

In the case of `Cc1cc(C)cc(NC(=O)Cc2ccc(OC3(C(=O)N[C@H](Cc4ccc5[nH]ccc5c4)C(=O)O)CCCC3)cc2)c1`, the values for the P50e in assay [1], in assay [2] and in assay [3] were 47.5 mmHg, 49.9 mmHg and 37.1 mmHg, respectively. In addition, the Delta P50 in assay [4] came to 20. For the same compound, the P50c in assay [5] came to 28.7 mmHg. The P50e / P50c in assay [6] came to 7.4. In addition, the Hill coefficient (n50) in assay [7] is 2.1. Moreover, the n50e in assay [8] came out at 2.1.
As to `Cc1cc(C)cc(NC(=O)Cc2ccc(OC3(C(=O)N[C@@H](Cc4ccc5[nH]ccc5c4)C(=O)O)CCCC3)cc2)c1`, the figures for the P50e in assay [9], in assay [2] and in [3] were 47.2 mmHg, 48.8 mmHg and 37 mmHg, respectively. Moreover, the Delta P50 in [4] came out at 20.2. Also, the P50c in assay [5] came to 27.9 mmHg. Besides, the P50e / P50c in assay [6] turned out to be 7.4. This compound gave a Hill coefficient (n50) in assay [7] of 2.3. Further, the n50e in assay [8] stood at 2.
In the case of `Cc1cc(C)cc(NC(=O)Cc2ccc(OC3(C(=O)N[C@H](CCC(=O)O)C(=O)O)CCCC3)cc2)c1`, the values for the P50e in [9], in assay [2] and in assay [3] were 50.1 mmHg, 51.4 mmHg and 16.8 mmHg, respectively. For the same compound, the Delta P50 in assay [4] amounted to 22.5. In assay [5], the P50c is 28.3 mmHg. For the same compound, the P50e / P50c in [6] is 3.4. The compound also displayed a Hill coefficient (n50) in assay [7] of 2.6. Further, the n50e in [8] is 2.
In the case of `Cc1cc(C)cc(NC(=O)Cc2ccc(OC3(C(=O)N[C@@H](CCCCN)C(=O)O)CCCC3)cc2)c1`, the P50e in assay [9] is 27.2 mmHg; in [2], 29 mmHg; in [3] it was 5.8 mmHg. This compound came in with a Delta P50 in [4] of -0.2. The P50c in [5] came to 28.3 mmHg. The P50e / P50c in assay [6] came to 1.2. In assay [7], this compound displayed a Hill coefficient (n50) of 2.3. In addition, the n50e in [8] turned out to be 2.7.
For `Cc1cc(C)cc(NC(=O)Cc2ccc(OC3(C(=O)N[C@@H](C(=O)O)C(C)O)CCCC3)cc2)c1` (stereo partly drawn), the P50e in [9] was 39.7 mmHg; in assay [2] it was 41.1 mmHg; in assay [3], 14.3 mmHg. This compound gave a Delta P50 in assay [4] of 12.9. Moreover, the P50c in [5] was determined as 27.5 mmHg. In assay [6], the P50e / P50c was determined as 2.9. Further, the Hill coefficient (n50) in [7] was 2.6. Besides, the n50e in [8] was found to be 2.2.
On to `Cc1cc(C)cc(NC(=O)Cc2ccc(OC3(C(=O)N[C@@H](Cc4ccccc4)C(=O)O)CCCC3)cc2)c1`, for which the P50e is 64.1 mmHg in [9], 67.5 mmHg in assay [2] and 12.4 mmHg in assay [3]. In [4], this compound showed a Delta P50 of 38.4. For the same compound, the P50c in assay [5] came to 27.4 mmHg. In assay [6], the P50e / P50c is 2.6. Moreover, in [7], the Hill coefficient (n50) is 2.7. In addition, the n50e in assay [8] was 1.8.
